# Experimental data as given in article PMC9008867 (Therapeutic Advances in Medical Oncology, 2022).
# “And” between values parts separate entries of the source, which are not always exact repeats. Equal values may be shown once. Read-outs that look alike come from different tables or passages of the source.
# Experiments:
# [1] = test system: Asian patients with advanced or metastatic malignancies; test: Adverse events; format: in vivo, human; conditions: Schedule 1; patients n (%)
# Summary of the method: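 Test compound given orally by schedule. Schedule 1: Mon/Thu, 28-day cycle. Schedule 2: Mondays weekly, 28-day cycle. Schedule 3: Mon/Wed for 2 of 3 weeks, 21-day cycle. Schedule 4: Mon/Wed/Fri, 28-day cycle. All patients received anorexia/nausea prophylaxis. AEs were recorded up to 30 days after the last dose and graded every 2 weeks for cycles 1–2, then every 4 weeks.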
# [2] = test system: Asian patients with advanced or metastatic malignancies; format: in vivo, human
# [3] = test system: Asian patients with advanced or metastatic malignancies; test: Phase 1a 3 + 3 dose escalation: DLT, MTD, RP2D, tolerability, deaths; format: in vivo, human
# Summary of the method: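 Modified 3+3 design: ≥3 patients per cohort, expanded to six after one DLT; DLTs were assessed in cycle 1. DLT was possibly drug-related grade ≥3 nonhaematological toxicity (not reversible asymptomatic electrolyte changes or hair loss). Haematological DLT: grade 4 neutropenia ≥7 days, febrile neutropenia, or grade ≥3 thrombocytopenia with bleeding. 2/6 DLTs set the MTD; RP2D was the next lower level. Deaths were counted within 30 days of last dose.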
# [4] = Plasma selinexor pharmacokinetics; format: in vivo, human
# [5] = test system: XPO1; test: XPO1 mRNA expression in PBMCs/leukocytes by qRT-PCR pre and post dose; format: in vivo, human; conditions: 40 and 50 mg/m^2, 10 patients assessed
# [6] = test system: advanced or metastatic malignancies; test: Antitumour response; format: in vivo, human
# Summary of the method: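 Solid tumours were imaged by CT or MRI and scored by RECIST 1.1. NHL was scored by IWG criteria; CTCL by consensus criteria with mSWAT skin scoring plus nodes, blood and viscera. Response was documented at least once at 8 weeks, then every two cycles. Evaluable patients had ≥1 dose and ≥1 postbaseline scan. Expansion dosing: flat 60 mg on days 1, 4, 8, 11 of 21-day cycles.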
# [7] = cited from earlier work
# [8] = test system: relapsed or refractory diffuse large B cell lymphoma; conditions: relapsed or refractory DLBCL; cited from earlier work
# [9] = test system: metastatic castration-resistant prostate cancer; conditions: eight patients with measurable disease at baseline; cited from earlier work
# [10] = test system: leukocytes; conditions: cited from earlier work
# [11] = test system: human melanoma cell lines; conditions: cited from earlier work
# [12] = expansion phase, with drug holiday and pre-emptive antiemetic regimen
# [13] = Schedule 2, 70 mg/m^2 once a week, six patients
# [14] = Schedule 3, 50 mg/m^2, subsequent four patients
# [15] = all dose levels, 74 evaluable patients
# [16] = phase 1b expansion cohort, 35 evaluable patients
# [17] = Caucasian patients, 39 mg/m^2, n = 9
structure (smiles),measurement,setting,value
O=C(/C=C\n1cnc(-c2cc(C(F)(F)F)cc(C(F)(F)F)c2)n1)NNc1cnccn1 [selinexor],"Anaemia, Any grade",[1],1 (16.6) %
same,"Anorexia, Any grade",[1],4 (66.6) %
same,"Dehydration, Any grade",[1],1 (16.6) %
same,"Diarrhoea, Any grade",[1],2 (33.3) %
same,"Fatigue, Any grade",[1],6 (100) %
same,"Hypokalaemia, Any grade",[1],2 (33.3) %
same,"Hypomagnesemia, Any grade",[1],1 (16.6) %
same,"Hyponatremia, Any grade",[1],6 (100) %
same,"Nausea, Any grade",[1],1 (16.6) %
same,"Thrombocytopenia, Any grade",[1],2 (33.3) %
same,"Vomiting, Any grade",[1],1 (16.6) %
same,"Weight loss, Any grade",[1],1 (16.6) %
same,tolerability,"[2]; 60 mg twice a week, 2 out of 3 weeks, Asian patients",well tolerated
same,Grade 3 fatigue,[2]; dose expansion phase,8%
same,grade 3 or 4 anaemia,[2]; dose expansion phase,2%
same,grade 3 or 4 hyponatremia,[2]; dose expansion phase,23%
same,grade 3 or 4 thrombocytopenia,[2]; dose expansion phase,5%
same,grade 3 or 4 vomiting,[2]; dose expansion phase,5%
same,patients with grade 3 or 4 cytopenias,[2]; expansion phase,less than 3%
same,grade 3 or more nausea,[2]; [12],no grade 3 or more nausea
same,incidence of nausea,[2]; [12],30%
same,deaths,"[2]; phase 1b expansion cohort, none attributed to the study drug",Five
same,"Abdominal discomfort, Any grade","[2]; phase 1b, patients n (%)",5 (13.15) %
same,"Abdominal discomfort, G1/G2","[2]; phase 1b, patients n (%)",4 (10.52) %
same,"Abdominal discomfort, G3/G4","[2]; phase 1b, patients n (%)",1 (2.63) %
same,"Abdominal distension, Any grade","[2]; phase 1b, patients n (%)",1 (2.63) %
same,"Abdominal distension, G3/G4","[2]; phase 1b, patients n (%)",1 (2.63) %
same,"Abnormal thyroid function, Any grade","[2]; phase 1b, patients n (%)",2 (5.26) %
same,"Abnormal thyroid function, G1/G2","[2]; phase 1b, patients n (%)",2 (5.26) %
same,"Acute kidney injury, Any grade","[2]; phase 1b, patients n (%)",1 (2.63) %
same,"Acute kidney injury, G1/G2","[2]; phase 1b, patients n (%)",1 (2.63) %
same,"Anaemia, Any grade","[2]; phase 1b, patients n (%)",6 (15.78) %
same,"Anorexia, Any grade","[2]; phase 1b, patients n (%)",18 (47.36) %
same,"Ascites, Any grade","[2]; phase 1b, patients n (%)",2 (5.26) %
same,"Asthenia, Any grade","[2]; phase 1b, patients n (%)",1 (2.63) %
same,"Back pain, Any grade","[2]; phase 1b, patients n (%)",2 (5.26) %
same,"Blurring of vision, Any grade","[2]; phase 1b, patients n (%)",3 (7.89) %
same,"Blurring of vision, G1/G2","[2]; phase 1b, patients n (%)",3 (7.89) %
same,"Constipation, Any grade","[2]; phase 1b, patients n (%)",6 (15.78) %
same,"Cough, Any grade","[2]; phase 1b, patients n (%)",2 (5.26) %
same,"Dehydration, Any grade","[2]; phase 1b, patients n (%)",2 (5.26) %
same,"Diarrhoea, Any grade","[2]; phase 1b, patients n (%)",10 (26.31) %
same,"Dysgeusia, Any grade","[2]; phase 1b, patients n (%)",12 (31.57) %
same,"Dyspnoea/Shortness of breath, Any grade","[2]; phase 1b, patients n (%)",2 (5.26) %
same,"Dyspnoea/Shortness of breath, G1/G2","[2]; phase 1b, patients n (%)",2 (5.26) %
same,"Fever, Any grade","[2]; phase 1b, patients n (%)",2 (5.26) %
same,"Giddiness, Any grade","[2]; phase 1b, patients n (%)",3 (7.89) %
same,"Hyperglycaemia, Any grade","[2]; phase 1b, patients n (%)",2 (5.26) %
same,"Hypersalivation, Any grade","[2]; phase 1b, patients n (%)",1 (2.63) %
same,"Hyperuricaemia, Any grade","[2]; phase 1b, patients n (%)",1 (2.63) %
same,"Hypocalcaemia, Any grade","[2]; phase 1b, patients n (%)",1 (2.63) %
same,"Hypokalaemia, Any grade","[2]; phase 1b, patients n (%)",7 (18.42) %
same,"Hypomaganesemia, Any grade","[2]; phase 1b, patients n (%)",3 (7.89) %
same,"Hyponatremia, Any grade","[2]; phase 1b, patients n (%)",20 (52.63) %
same,"Hypophosphataemia, Any grade","[2]; phase 1b, patients n (%)",5 (13.15) %
same,"Increased creatinine, Any grade","[2]; phase 1b, patients n (%)",2 (5.26) %
same,"Increased creatinine, G1/G2","[2]; phase 1b, patients n (%)",2 (5.26) %
same,"Lethargy, Any grade","[2]; phase 1b, patients n (%)",1 (2.63) %
same,"Loss of Appetite, Any grade","[2]; phase 1b, patients n (%)",8 (21.05) %
same,"Mood swing, Any grade","[2]; phase 1b, patients n (%)",1 (2.63) %
same,"Mucositis, Any grade","[2]; phase 1b, patients n (%)",2 (5.26) %
same,"Nausea, Any grade","[2]; phase 1b, patients n (%)",12 (31.57) %
same,"Peripheral neuropathy, Any grade","[2]; phase 1b, patients n (%)",2 (5.26) %
same,"Peripheral neuropathy, G1/G2","[2]; phase 1b, patients n (%)",2 (5.26) %
same,"Pneumonia, Any grade","[2]; phase 1b, patients n (%)",1 (2.63) %
same,"Pulmonary embolism, Any grade","[2]; phase 1b, patients n (%)",1 (2.63) %
same,"Pulmonary embolism, G1/G2","[2]; phase 1b, patients n (%)",1 (2.63) %
same,"Raised amylase/lipase, Any grade","[2]; phase 1b, patients n (%)",1 (2.63) %
same,"Raised amylase/lipase, G1/G2","[2]; phase 1b, patients n (%)",1 (2.63) %
same,"Raised amylase/lipase, G3/G4","[2]; phase 1b, patients n (%)",1 (2.63) %
same,"Reflux, Any grade","[2]; phase 1b, patients n (%)",1 (2.63) %
same,"Rt buttock pain, Any grade","[2]; phase 1b, patients n (%)",1 (2.63) %
same,"Rt leg pain, Any grade","[2]; phase 1b, patients n (%)",1 (2.63) %
same,"Thrombocytopenia, Any grade","[2]; phase 1b, patients n (%)",6 (15.78) %
same,"Transaminitis, Any grade","[2]; phase 1b, patients n (%)",3 (7.89) %
same,"URTI, Any grade","[2]; phase 1b, patients n (%)",1 (2.63) %
same,"Urinary retention, Any grade","[2]; phase 1b, patients n (%)",1 (2.63) %
same,"Vomiting, Any grade","[2]; phase 1b, patients n (%)",8 (21.05) %
same,"Weight loss, Any grade","[2]; phase 1b, patients n (%)",6 (15.78) %
same,tolerability,"[3]; 40 mg/m^2 given 2 out of 3 weeks, Asian patient cohort",most tolerable
same,DLTs,"[3]; Schedule 1, 40 mg/m^2 twice-a-week continuous, six patients",no DLTs were observed
same,patients with DLTs,"[3]; Schedule 2, 50 mg/m^2 once a week, three patients",none of the three patients
same,DLTs,"[3]; Schedule 2, 60 mg/m^2 once a week, three patients",did not show any DLTs
same,patients with grade 3 fatigue that persisted for more than 5 days,"[3]; Schedule 2, 70 mg/m^2 once a week, additional four patients",one patient
same,patients with grade 3 thrombocytopenia,[3]; [13],one patient
same,patients with grade 3 vomiting,[3]; [13],one patient
same,patients developing DLTs,"[3]; Schedule 3, 40 mg/m^2 twice a week 2 out of 3 weeks",0/3
same,patients with G3 fatigue,"[3]; Schedule 3, 50 mg/m^2, first six patients",one out of six patients
same,patients with G3 dehydration from loss of appetite,[3]; [14],One out of the subsequent four patients
same,patients with G3 hyponatremia,[3]; [14],one other patient
same,patients with G3 diarrhoea and G3 syncope,"[3]; Schedule 4, 16 mg/m^2 three times a week continuous",two out of five patients
same,patients developing DLTs (G3 fatigue and G3 septicaemia),"[3]; Schedule 4, 20 mg/m^2 three times a week continuous",two out of six patients
same,tolerability of schedule,"[3]; Schedule 4, three-times-a-week continuous dosing",deemed intolerable
same,deaths within 30 days of the last study drug administration,"[3]; phase 1a cohort, none related to the study drug",eight
same,"RP2D, flat dose",[3]; twice a week with a 1-week drug holiday every 3-week cycle,60 mg
same,AUC0-8 dose proportionality,"[4]; among 40, 50 and 60 mg/m^2 doses",dose-proportional
same,predose concentrations after multiple doses,[4]; cycle 1 day 15 or cycle 2 day 8/day 15,either 0 or close to 0
same,AUC(0-t),"[4]; human, plasma, oral, 40 mg/m2",5340 ± 1540 ng·h/mL
same,Cmax,"[4]; human, plasma, oral, 40 mg/m2",567 ± 159 ng/mL
same,Tmax,"[4]; human, plasma, po, 60 mg/m2",1 to 4 h
same,mean T1/2,"[4]; oral, 40-60 mg/m^2",~ 6 h
same,patients with at least twofold induction of XPO1 mRNA,[5]; 4 h post dose,nine
same,patients with greater than twofold mRNA increases in XPO1,[5]; 8 h post dose,all 10 patients
same,patients with prolonged stable disease of more than 12 weeks,[6]; [15],10
same,prolonged stable disease of more than 12 weeks,[6]; [15],13.5% and 13%
same,patients with confirmed partial response,"[6]; all dose levels, 74 evaluable, two DLBCL, one Hodgkin's lymphoma, one thymoma",four
same,at least stable disease or better as best response,[6]; [16],37.1%
same,patients with at least stable disease or better as best response,[6]; [16],13
same,patients with prolonged stable disease of more than 12 weeks,"[6]; phase 1b expansion cohort, all colorectal cancer",four
same,objective response (confirmed complete and partial response rate),[6]; whole study,8%
same,AUC0-48,[7]; [17],5829 ± 1587 ng·h/mL
same,Cmax,[7]; [17],553 ± 238 ng/mL
same,Mean half-life,[7]; study KCP-330-002,~ 6 h
same,complete response rate,[8],13%
same,patients achieving partial response,[9],25%
same,patients achieving stable disease as best radiographic response,[9],50%
same,PD-1 and CTLA4 gene expression,[10],increase
same,PD-L1 gene expression,[11],induced
